Laboratory results taken from the RNAGym collection of RNA variant scans (doi:10.1126/science.aae0568).
Variants at the floor of the assay were thinned out.

B1: tRNA (parent)
chain: GUUCCGUUGGCGUAAUGGUAACGCGUCUCCCUCCUAAGGAGAAGACUGCGGGUUCGAGUCCCGUACGGAACG

Variants of: B1
Experiment: yeast fitness relative to wild type (ratio to wild type); higher = fitter; tRNA-Arg(CCU), competitive growth, 37 C, YPD
Method in brief: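 Start and end populations of a pooled competition were compared by 100-nucleotide paired-end sequencing of gene amplicons. The Saccharomyces cerevisiae strains carried tRNA-Arg(CCU) gene variants at the native genomic locus, synthesised with a 3% per-site mutation rate at 69 sites, and competed in YPD at 37°C for 24 hours in six parallel replicates. Darwinian fitness relative to wild type was based on the change in genotype frequencies. Genotypes required ≥ 100 starting reads, and estimates < 0.5 were set to 0.5.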

Variant	yeast fitness
G10C C66U	0.577
G10C C33U A40C	≤ 0.5
G10C C33G A36C U64A A65C	≤ 0.5
G10C U26A G38A A40U	≤ 0.5
G10C G12C C33U U35G	0.614
C11A A14G U19G A43C U53A C66U	0.601
C11A A57G C66U	≤ 0.5
G10C G23C C33G C46A C66A	≤ 0.5
G10U C66U	0.794
G10C G44A A70C	≤ 0.5
C11A A21C U26G A65G A69C	0.525
G10C G56A	0.596
G10C C34G U59A	≤ 0.5
C11A A14U C30U C33A A36U A57G	≤ 0.5
G10U A15U C31G G50C U59C	≤ 0.5
C11A C24U	0.61
G10C U16A C30U	0.54
G10C C33G U64C	≤ 0.5
C11A A37U C49G C60G C62G	≤ 0.5
G10C U28G C33G C49U A69U	≤ 0.5
G10C C30U G51A G63A	≤ 0.5
G10U C11G C24U C34U C46A	≤ 0.5
C11A C22G G25A C34A G41A C66A	≤ 0.5
G10C C29U C46A A69U	0.59

Variant	yeast fitness
G10C G12A A15G A36U C46U	≤ 0.5
C11A A21C U26G A69C	≤ 0.5
C11A C24U U32A U35C C55A G58A	≤ 0.5
C11A A15U A20C C34G	≤ 0.5
C11A A21U U54G	≤ 0.5
C11A A14U C24U C34G U35A A36C C61A	≤ 0.5
C11A A15U C30A A42C	≤ 0.5
C11A A21U G41A	≤ 0.5
G10C G12A A15G A69C	≤ 0.5
C11A A36U C61U A65U	≤ 0.5
G10C G12C C24U C29G G68C	≤ 0.5
G10C C31G A45U G68C	≤ 0.5
C11A C24G C34G A36G	≤ 0.5
G10C C31U A57C C62A	≤ 0.5
G10C U16A C30U A57G	0.646
C11A C24G C34G	≤ 0.5
G10C G12C C46A	≤ 0.5
C11A A15G A20G A37C G50A G67C	≤ 0.5
C11A A43U C46U U47G G58A	≤ 0.5
G10C G68C	0.697
C11A C24U U32A U35C U59C	≤ 0.5
G10C G12C C55A	≤ 0.5
G10C G12C C49U G56C	≤ 0.5
G10C G50A C61G	0.554

Variant	yeast fitness
C11A A20U U28A C60G	0.521
G10C C46G G51A G52A	≤ 0.5
C11A A14U C30G	≤ 0.5
G10C C29U C49G G63C	≤ 0.5
G10C G12A G25C A37G	≤ 0.5
G10C G63A G68C	≤ 0.5
G10C U26A C49U	≤ 0.5
C11A A21G C34U A37G U47C A57G C62U	≤ 0.5
G10C C31A A65C A69C	≤ 0.5
C11A A65C	0.607
G10C U26A C61G A70C	≤ 0.5
C11A C27A A40C A43G G48C A65G	0.541
G10C G12C C46G C55U G67C	≤ 0.5
G10C C34A C55U	≤ 0.5
C11A A69C	0.671
C11A A20G C62A	0.605
G10U U32A G38C U64C	≤ 0.5
G10C G48A	0.851
C11A C24G C34U C49A	≤ 0.5
G10U U16A G25A C49U G50C	≤ 0.5
G10C C30U C31A	≤ 0.5
G10C U35G A69C	≤ 0.5
C11A A37C C49G C66A	≤ 0.5
G10C G41A G50C	≤ 0.5

Variant	yeast fitness
G10C U32A C61G A70U	≤ 0.5
C11A A21C G39C	≤ 0.5
G10C C31U A57C C62A A70U	≤ 0.5
G10C C34U A40C	0.667
C11A A14U A42G C62A C66U	≤ 0.5
C11A A37U G67A	≤ 0.5
G10C U19A	0.612
G10C U19G	0.552
G10C C30G U59G C66A	≤ 0.5
G10C C46G U54C	≤ 0.5
C11A A36C A43G G50C	≤ 0.5
G10C C60A	0.583
G10C C60U	≤ 0.5
G10C C33G A36C	≤ 0.5
G10C U19A C24U	0.531
C11A A15G C49U C66U	≤ 0.5
C11A A21C U64A	0.688
C11A C24A U26A G44C	≤ 0.5
C11A A21C C34A A57U C61A	0.539
C11A C24A A36G G48A	≤ 0.5
G10U A20C C34A U53A U54G	≤ 0.5
G10C G44C C55G A69U	0.59
G10U C27G G39A G67A	≤ 0.5
G10C U13A A21U U26C C31U A43U G58A G63C A70C	≤ 0.5

Variant	yeast fitness
G10C G23A A45C U54C	0.58
G10C G12C G17U G39A C61U A69C	≤ 0.5
C11A A20G C62U C66A	≤ 0.5
C11A A15U A20C C34G A65C	≤ 0.5
G10C U32C C33A A45U	≤ 0.5
C11A A21G C34U A37G G58A	≤ 0.5
G10C G12A U16A C30U	≤ 0.5
G10C U13C U32G	≤ 0.5
C11A A14U A21C C46U U53C A65G	0.575
C11A A15U A20G	≤ 0.5
C11A A40G U53C	0.619
G10C U26A C49U C55G C60G	≤ 0.5
G10C U13C U53C	0.512
C11A A15G A20G C24U A37C G50A G67C	≤ 0.5
G10C G12A	0.757
G10C G12C	0.645
G10C C49G A65G	0.55
C11A A57G A69G	≤ 0.5
G10C G12A U28C C61G C66U	≤ 0.5
G10C U26A	0.71
C11A A21C C31A	0.567
G10C C46G	0.708
G10C G12C G39A C61U	≤ 0.5
G10C U26A A43G C60U C62U A70C	≤ 0.5

Variant	yeast fitness
G10C G56A A70C	0.554
G10C G48A U54A A69C	≤ 0.5
G10C C49U C62U	≤ 0.5
C11A A21C C30U	0.678
C11A A43U G48C C60G	≤ 0.5
G10C C61U	0.792
G10C C61G	0.656
C11A C22G C34A G41A A70U	≤ 0.5
C11A A36U	0.559
C11A A36G	0.646
C11A A37U G48A	≤ 0.5
G10C G41A C66U	≤ 0.5
G10C U13A A43U C61A A70C	≤ 0.5
C11A C24U G38C	≤ 0.5
G10C C34G A42U A70C	≤ 0.5
C11A A37G A40G A43G G52C U59G	≤ 0.5
G10C U16G C31A U32G C55U	≤ 0.5
G10C C31U U35G C62U	≤ 0.5
C11A A43G G50C	≤ 0.5
G10C C34A	0.504
C11A A65G C66U	0.571
C11A A15C C24G C61A A69C	≤ 0.5
C11A A20G G39A G51A U53A G63C	0.545
G10C G51A G63A	≤ 0.5

Variant	yeast fitness
G10C U13A A14G A20G C22A C24G U32G	≤ 0.5
G10U A69U	0.864
G10C U19C A65G A70C	≤ 0.5
C11A C22U C24G C30G	≤ 0.5
C11A A42C G50C A57C C61G	≤ 0.5
C11A A15G C31A C60A	≤ 0.5
G10C U35G A43C U47C C55U	≤ 0.5
C11A A42G A43U C46U C62U	0.582
G10C U19G C29U U54A	≤ 0.5
C11A C24U U32G A40U U64G	≤ 0.5
C11A A37U U54C	0.678
C11A A21U A43U A57G	≤ 0.5
C11A C24U C34A A37U C62A C66A	0.599
G10C U13C G18C C27U C33G C55U U64A G68C A70U	0.593
C11A A21U C49A	≤ 0.5
C11A C24G C30G C55G	≤ 0.5
G10C U13A C31A C55U	≤ 0.5
C11A A20U	0.681
C11A A20G	0.556
G10C U13C G18C C27U C33G C46A C55U U64A G68C A70U	≤ 0.5
C11A A20U C33U C34U G48A C66U	0.557
G10C C33A G48A G58A	≤ 0.5
G10C U16C A20G	≤ 0.5
